The source of these data is ChEMBL document CHEMBL3352339, “Implications of N-capped urea/thiourea and C-capped 3-(1-piperazinyl)-1,2-benzisothiazole with bridging Gly-Val/Phe-Gly-Val-Pro as therapeutic targets” (Eur J Med Chem, 2014).

Structures are written as SMILES. In brackets after ≈: the same amount, converted by molar mass. Starred links: 1 amine or outer side, 2 acyl side, 3 side chain; linkers in the order of their positions; H or OH if unused. Residues, ends and D or L forms follow the SMILES beside them. *: point of attachment. Thiocarbamoyl(4-MeOPh) = COc1ccc(NC(=S)*)cc1; X1 = c1ccc2c(N3CCN(*)CC3)nsc2c1; CO = O=C([*:1])[*:2]; X6 = Fc1cccc(N*)c1; X3 = COc1ccccc1N*

Series [1] deals with Fusarium oxysporum. Description: Antifungal activity against Fusarium oxysporum at 50 ug/mL incubated for 3 days by agar well diffusion method. The note with it: 72 h, read-out: IZ. The series is classed as functional. In outline: (§1)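 Fungal growth inhibition measured by agar well diffusion, with bavistin as the reference. Records the mean inhibition-zone diameter (mm) around each well.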
A general note: In agar diffusion tests the substance spreads into inoculated agar from a disc or well.

The nature of series [2]: Antiglycation activity using bovine serum albumin incubated at 37 degC for 7 days by spectrofluorimetry. Type of series: physicochemical. In a few lines:
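Glycation of bovine serum albumin, with rutin as the reference standard. IC50 values are averages of triplicate runs.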

Series [3] deals with Urease (Canavalia ensiformis, UniProt P07374). The series can be described thus: Inhibition of jack bean urease assessed as reduction in ammonia production incubated at 30 degC for 15 mins by indophenol method. In outline:
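Inhibition of jack bean urease, with thiourea as the reference standard. IC50 values are the average of triplicate runs.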

The nature of series [4]: Inhibition of sheep stomach parietal cells gastric H+/K+-ATPase activity assessed as reduction in inorganic phosphorus production by Fiske Subbarow's method. The series is classed as tissue-based, Ovis aries. The note with it: read-out: IC50. In outline:
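Inhibition of purified H+/K+-ATPase, with omeprazole as the reference. IC50 is the mean of triplicate runs.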

Series [5] has as its system Escherichia coli. The series can be described thus: Antibacterial activity against Escherichia coli at 50 ug/mL incubated for 24 hrs by agar well diffusion method. Type of series: functional. The note with it: read-out: IZ. In outline:
(§2)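 Agar well diffusion against the bacterial isolate, with streptomycin as the reference drug. Read-out is the average diameter (mm) of the growth-inhibition zone around the well.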

Series [6] deals with Xanthomonas oryzae. The series can be described thus: Antibacterial activity against Xanthomonas oryzae at 50 ug/mL incubated for 24 hrs by agar well diffusion method. Type of series: functional. Particulars: read-out: IZ.
Series [7] relates to Staphylococcus. Description: Antibacterial activity against Coagulase positive Staphylococcus at 50 ug/mL incubated for 24 hrs by agar well diffusion method. Type of series: functional. Particulars: read-out: IZ. In a few lines:
as §2

In series [8] the test system is Aspergillus flavus. Description: Antifungal activity against Aspergillus flavus at 50 ug/mL incubated for 3 days by agar well diffusion method. The series is classed as functional. Particulars: 72 h, read-out: IZ. In a few lines: as §1
The subject of series [9] is Aspergillus niger. Description: Antifungal activity against Aspergillus niger at 50 ug/mL incubated for 3 days by agar well diffusion method. The note with it: 72 h, read-out: IZ. Type of series: functional. In outline:
as §1

The test system of series [10] is Fusarium verticillioides. Description: Antifungal activity against Fusarium moniliforme at 50 ug/mL incubated for 3 days by agar well diffusion method. Particulars: 72 h, read-out: IZ. The series is classed as functional. In a few lines: as §1
In series [11] the test system is Fusarium verticillioides. The series can be described thus: Antifungal activity against Fusarium moniliforme incubated for 48 to 72 hrs by agar microdilution method. Type of series: functional. In a few lines:
(§3)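 MIC by microdilution against the fungal strain, limited to compounds showing significant zones in the diffusion assay. Bavistin was used as the reference.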

Series [12] concerns Fusarium oxysporum. Description: Antifungal activity against Fusarium oxysporum incubated for 48 to 72 hrs by agar microdilution method. Type of series: functional. In a few lines:
as §3

Series [13] concerns Aspergillus flavus. The series can be described thus: Antifungal activity against Aspergillus flavus incubated for 48 to 72 hrs by agar microdilution method. Type of series: functional. In outline: as §3
For series [14], the system named is Aspergillus niger. Description: Antifungal activity against Aspergillus niger incubated for 48 to 72 hrs by agar microdilution method. Type of series: functional. In a few lines:
as §3

Sequence of Urease (P07374 whole entry): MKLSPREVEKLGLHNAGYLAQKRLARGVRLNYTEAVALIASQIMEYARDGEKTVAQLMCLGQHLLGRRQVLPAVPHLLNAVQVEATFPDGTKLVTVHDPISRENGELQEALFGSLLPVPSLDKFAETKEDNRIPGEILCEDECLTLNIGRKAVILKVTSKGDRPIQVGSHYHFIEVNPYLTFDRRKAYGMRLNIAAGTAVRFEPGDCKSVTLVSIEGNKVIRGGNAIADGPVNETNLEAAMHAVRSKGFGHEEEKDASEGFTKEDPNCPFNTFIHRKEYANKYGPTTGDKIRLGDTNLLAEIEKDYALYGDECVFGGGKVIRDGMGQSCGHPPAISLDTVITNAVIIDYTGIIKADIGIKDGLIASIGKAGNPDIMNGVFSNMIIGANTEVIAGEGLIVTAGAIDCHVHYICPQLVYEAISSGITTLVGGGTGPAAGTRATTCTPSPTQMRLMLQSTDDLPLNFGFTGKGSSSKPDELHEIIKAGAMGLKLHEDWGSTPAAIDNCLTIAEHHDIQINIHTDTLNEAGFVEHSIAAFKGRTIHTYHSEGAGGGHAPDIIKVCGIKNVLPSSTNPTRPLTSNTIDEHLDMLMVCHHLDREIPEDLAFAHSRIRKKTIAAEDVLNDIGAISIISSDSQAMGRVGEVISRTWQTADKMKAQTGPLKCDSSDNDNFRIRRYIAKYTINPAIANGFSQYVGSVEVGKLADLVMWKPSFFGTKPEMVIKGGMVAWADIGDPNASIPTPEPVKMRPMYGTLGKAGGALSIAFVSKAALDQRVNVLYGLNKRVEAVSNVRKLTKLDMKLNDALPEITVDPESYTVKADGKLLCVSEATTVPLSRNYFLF

As to `COc1ccc(NC(=S)NCC(=O)N[C@H](C(=O)NCC(=O)N[C@H](C(=O)N2CCC[C@H]2C(=O)N2CCN(c3nsc4ccccc34)CC2)C(C)C)C(C)C)cc1` ({Thiocarbamoyl(4-MeOPh)}-GVGVP-X1), the zone of inhibition at 50 µg/mL came out at 26 mm in [1]; 24 mm in series [5]; 25 mm in series [6]; 24 mm in series [7]; 25 mm in series [8]; 24 mm in series [9]. The zone of inhibition at 50 µg/mL in series [10] was found to be 26 mm. In addition, the values for the IC50 in series [2], in series [3] and in series [4] were 18 µM, 18 µM and 32 µM, respectively.

Consider `COc1ccccc1NC(=O)NCC(=O)N[C@@H](Cc1ccccc1)C(=O)NCC(=O)N[C@H](C(=O)N1CCC[C@H]1C(=O)N1CCN(c2nsc3ccccc23)CC1)C(C)C` ({X3-CO}-GFGVP-X1), for which the zone of inhibition at 50 µg/mL in series [1] stood at 23 mm; in series [5], 23 mm; in [6], 22 mm; in [7] it was 23 mm; in [8], 25 mm; in series [9], 24 mm. Also, the zone of inhibition at 50 µg/mL in series [10] was determined as 26 mm. For the same compound, the IC50 in [2] came to 22 µM; in [3] it was 21 µM; in [4], 54 µM.

As to `COc1ccccc1NC(=O)NCC(=O)N[C@H](C(=O)NCC(=O)N[C@H](C(=O)N1CCC[C@H]1C(=O)N1CCN(c2nsc3ccccc23)CC1)C(C)C)C(C)C` ({X3-CO}-GVGVP-X1), the zone of inhibition at 50 µg/mL was found to be 21 mm in [1]; 19 mm in series [5]; 18 mm in [6]; 19 mm in series [7]; 21 mm in series [8]; 23 mm in series [9]. Also, in series [10], the zone of inhibition at 50 µg/mL was determined as 23 mm. For the same compound, the IC50 in [2] amounted to 24 µM; in series [3], 22 µM; in series [4], 46 µM.

Take `CC(C)[C@H](NC(=O)CNC(=O)[C@H](Cc1ccccc1)NC(=O)CNC(=O)Nc1cccc(F)c1)C(=O)N1CCC[C@H]1C(=O)N1CCN(c2nsc3ccccc23)CC1` ({X6-CO}-GFGVP-X1): the zone of inhibition at 50 µg/mL in series [1] is 29 mm; in [5], 28 mm; in series [6], 26 mm; in series [7], 29 mm; in series [8], 29 mm; in series [9], 30 mm. For the same compound, the zone of inhibition at 50 µg/mL in series [10] is 31 mm. The values for the concentration for half-maximal inhibition (IC50) in series [2], in series [3] and in series [4] were 50 µM, 43 µM and 92 µM, respectively.

In the case of `CC(C)[C@H](NC(=O)CNC(=O)Nc1cccc(F)c1)C(=O)NCC(=O)N[C@H](C(=O)N1CCC[C@H]1C(=O)N1CCN(c2nsc3ccccc23)CC1)C(C)C` ({X6-CO}-GVGVP-X1), the zone of inhibition at 50 µg/mL in series [1] turned out to be 24 mm; in series [5] it was 24 mm; in series [6] it was 22 mm; in [7], 23 mm; in series [8], 25 mm; in series [9] it was 27 mm. Further, the zone of inhibition at 50 µg/mL in [10] came to 27 mm. In addition, the half-inhibitory concentration (IC50) in series [2] was 52 µM; in series [3], 44 µM; in [4] it was 88 µM.

Take `COC(=O)Nc1nc2ccccc2[nH]1` [CARBENDAZIM]: the minimal inhibitory concentration (MIC) came out at 20 µg/mL (≈ 105 µM) in [11], 24 µg/mL (≈ 126 µM) in series [12], 24 µg/mL (≈ 126 µM) in [13] and 22 µg/mL (≈ 115 µM) in series [14]. The zone of inhibition at 50 µg/mL in series [1] worked out at 13 mm; in series [8], 13 mm; in series [9], 14 mm; in series [10] it was 15 mm.

Usually IC50 stands for the point on the concentration scale where inhibition reaches its midpoint. Broadly, the MIC is the least concentration at which growth counts as inhibited. Low values mean inhibition by little substance, high ones a need for much substance.
